Experiments:
Format in all cases: functional, cell-based
Settings in all cases: Mus musculus
P388 [1] = experiment: Effect was evaluated by implanting P388/DDP leukemia cells into B6D2F1 mice and treated for 1-7 days at 2 umol/ Kg dose
Outline: (§1)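 P388 or P388/DDP leukemia cells (10^6/mouse) implanted ip into B6D2F1 mice on day 0; 6 animals/group, 8 untreated controls. Complexes dissolved in water just before use, given ip. Read-out %T/C = median survival time ×100 of treated vs untreated; >125% taken as significant. P388/DDP subline raised in vivo by serial passage with single ip cis-DDP (20 µmol/kg) 2 days after implantation.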

P388 [2] = experiment: Effect was evaluated by implanting P388/DDP leukemia cells into B6D2F1 mice and treated for 1 day at 193 umol/ Kg dose; outline: as §1
P388 [3] = experiment: Inhibitory effect was evaluated on the growth of P388 cells
Outline: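 P388 cells (10^5 cells/mL, exponential growth) exposed to the platinum complexes at increasing concentrations for 1 h at 37 °C, drug removed, then grown 48 h more; cell number and viability counted by trypan blue exclusion. ID50 = 50% growth-inhibitory concentration; five experiments, each in triplicate, mean ± standard deviation.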

P388 [4] = experiment: Effect was evaluated by implanting P388 cells into B6D2F1 mice and treated for 1-7 days at 2 umol/ Kg dose; outline: as §1
P388 [5] = experiment: Effect was evaluated by implanting P388 cells into B6D2F1 mice and treated for 1 day at 26 umol/ Kg dose; outline: as §1
P388 [6] = experiment: Effect was evaluated by implanting P388 cells into B6D2F1 mice and treated for 1 day at 193 umol/ Kg dose; outline: as §1

Row | Sequence | T/C (P388 [1]) | T/C (P388 [2]) | ID50 (P388 [3]) | T/C (P388 [4]) | T/C (P388 [5]) | T/C (P388 [6])
1 | CISPLATIN | 90% | 95% | 2.05 µM | 203% | 202% | –
2 | TRANSPLATIN | – | 107% | 85 µM | – | – | 105%

Source: ChEMBL document CHEMBL1126600, “A trans-platinum complex showing higher antitumor activity than the cis congeners” (J Med Chem, 1993)
